Reference: ChEMBL document CHEMBL4014329, “Selective Inhibition of Escherichia coli RNA and DNA Topoisomerase I by Hoechst 33258 Derived Mono- and Bisbenzimidazoles” (J Med Chem, 2017)
Values after ≈ are worked out from the molar mass of the structure shown. Active and inactive are the calls of the source. The calls are words filed in the database; no cut-off is given here.

Legend:
Acinetobacter baumannii = experiment: Antibacterial activity against Acinetobacter baumannii ATCC 19606 after 24 hrs by microbroth dilution method; type: functional; conditions: ATCC 19606 = CIP 70.34 = JCM 6841, 24 h
Procedure, shortened: (§1)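 Microbroth dilution per CLSI guidelines. Organisms grown in Mueller−Hinton broth at 37 °C with shaking to log phase, pelleted, resuspended in 0.85% saline to OD625 0.1. Final inoculum 5 × 10^5 CFU/mL; triplicate; 24 h at 37 °C. OD625 read; MIC = lowest concentration completely inhibiting growth versus untreated controls.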

Enterococcus faecalis = experiment: Antibacterial activity against Enterococcus faecalis ATCC 29212 after 24 hrs by microbroth dilution method; type: functional; conditions: ATCC 29212, 24 h; procedure, shortened: as §1
DNA topoisomerase 1 = biological target: T1, DNA topoisomerase 1 (Homo sapiens, UniProt P11387); experiment: Inhibition of human DNA topoisomerase 1 using plasmid pBAD-GFPuv as substrate after 30 mins by agarose gel electrophoresis
T1 sequence (P11387 whole entry): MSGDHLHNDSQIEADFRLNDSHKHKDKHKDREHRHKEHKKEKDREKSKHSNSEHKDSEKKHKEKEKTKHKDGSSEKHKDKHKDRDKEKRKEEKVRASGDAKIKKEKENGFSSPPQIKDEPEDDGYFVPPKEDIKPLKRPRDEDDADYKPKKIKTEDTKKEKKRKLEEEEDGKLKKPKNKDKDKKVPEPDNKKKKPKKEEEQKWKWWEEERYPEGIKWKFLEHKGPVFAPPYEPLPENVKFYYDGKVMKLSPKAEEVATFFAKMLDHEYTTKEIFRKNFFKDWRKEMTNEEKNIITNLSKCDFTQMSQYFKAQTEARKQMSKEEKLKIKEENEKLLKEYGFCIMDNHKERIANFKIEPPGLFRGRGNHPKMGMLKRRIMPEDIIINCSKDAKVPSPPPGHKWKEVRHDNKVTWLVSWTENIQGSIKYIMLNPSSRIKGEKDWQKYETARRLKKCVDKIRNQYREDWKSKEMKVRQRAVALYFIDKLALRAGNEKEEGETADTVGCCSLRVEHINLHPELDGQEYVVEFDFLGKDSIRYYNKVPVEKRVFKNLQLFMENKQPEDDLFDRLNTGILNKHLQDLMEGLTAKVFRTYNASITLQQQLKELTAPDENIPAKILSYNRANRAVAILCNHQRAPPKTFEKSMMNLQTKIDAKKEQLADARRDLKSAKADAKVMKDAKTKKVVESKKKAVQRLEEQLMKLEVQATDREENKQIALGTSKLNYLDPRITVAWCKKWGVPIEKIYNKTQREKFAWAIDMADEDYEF

[1] = Binding affinity to dA60.dT60 B-DNA duplex (unknown origin) assessed as change in melting temperature at 10 uM by UV-vis spectrophotometric analysis
Procedure, shortened: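 UV melting of dA60·dT60 at 1 μM/duplex with compound at 10 μM. Buffer 10 mM sodium cacodylate, 0.1 mM EDTA, 100 mM NaCl, pH 7.0; duplex pre-annealed from 95 °C. Compound stocks in DMSO diluted into buffer. Heating at 0.2 °C/min, monitored at 260 nm, points every 1.0 °C; Tm taken from derivatives.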

[2] = Binding affinity to dA60.dT60 B-DNA duplex (unknown origin) assessed as induction of biphasic transition at <5 uM by UV-vis spectrophotometric analysis
Escherichia coli [3] = experiment: Inhibition of Escherichia coli DNA gyrase using relaxed plasmid pBAD-GFPuv as substrate after 30 mins by agarose gel electrophoresis
Citrobacter freundii = experiment: Antibacterial activity against Citrobacter freundii 4747CFAA after 24 hrs by microbroth dilution method; type: functional; procedure, shortened: as §1
Staphylococcus aureus [4] = experiment: Antibacterial activity against methicillin-resistant Staphylococcus aureus 33591 after 24 hrs by microbroth dilution method; type: functional; conditions: Staphylococcus aureus, 33591, 24 h
Procedure, shortened: (§2)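 Mueller-Hinton broth cultures grown at 37 °C with shaking to log phase, pelleted, resuspended in 0.85% saline to OD625 0.1. Broth microdilution per CLSI guidelines, final inoculum 5 × 10^5 CFU/mL, in triplicate, 24 h at 37 °C. Growth read as OD625. MIC is the lowest concentration giving complete growth inhibition versus untreated controls.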

Escherichia coli [5] = experiment: Antibacterial activity against Escherichia coli K-12 after 24 hrs by microbroth dilution method; type: functional; conditions: K-12, 24 h; procedure, shortened: as §1
Escherichia coli [6] = experiment: Inhibition of Escherichia coli RNA topoisomerase-1 using circular RNA as substrate 10 uM after 1.5 hrs by SDS-PAGE analysis
Procedure, shortened: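 10 nM E. coli topoisomerase I premixed with reaction buffer and inhibitor diluted in DMSO, then circular RNA substrate added; 1.5 h incubation. Stopped with proteinase K/SDS/EDTA buffer. Trefoil RNA knot product separated from circular substrate on 15% TBE−urea gels and detected by phosphorimaging. DMSO-only control included.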

Shigella flexneri = experiment: Antibacterial activity against Shigella flexneri 2457NR517 after 24 hrs by microbroth dilution method; type: functional; conditions: 2457NR517, 24 h; procedure, shortened: as §2
Pseudomonas aeruginosa = experiment: Antibacterial activity against Pseudomonas aeruginosa ATCC 27853 after 24 hrs by microbroth dilution method; type: functional; conditions: ATCC 27853, 24 h; procedure, shortened: as §1
Staphylococcus aureus [7] = experiment: Antibacterial activity against methicillin-resistant Staphylococcus aureus A960649 after 24 hrs by microbroth dilution method; type: functional; conditions: A960649, 24 h; procedure, shortened: as §2
Staphylococcus aureus [8] = experiment: Antibacterial activity against Staphylococcus aureus ATCC 33591 after 24 hrs by microbroth dilution method; type: functional; conditions: ATCC 33591, 24 h; procedure, shortened: as §1
[9] = Inhibition of Escherichia coli DNA topoisomerase 1 using plasmid pBAD-GFPuv as substrate after 15 mins by agarose gel electrophoresis
Procedure, shortened: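 E. coli topoisomerase I at 6 nM relaxing 150 ng supercoiled pBAD-GFPuv. 15 min at 37 °C, phenol-stopped, 1% agarose gel, ethidium stain. IC50 is the concentration leaving 50% DNA supercoiled; three independent determinations.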

Escherichia coli [10] = experiment: Antibacterial activity against Escherichia coli ATCC 25922 after 24 hrs by microbroth dilution method; type: functional; conditions: ATCC 25922, 24 h; procedure, shortened: as §1
Enterobacter cloacae = experiment: Antibacterial activity against Enterobacter cloacae ATCC 13047 after 24 hrs by microbroth dilution method; type: functional; conditions: ATCC 13047, 24 h; procedure, shortened: as §1
Enterococcus faecium = experiment: Antibacterial activity against Enterococcus faecium BM4105RF after 24 hrs by microbroth dilution method; type: functional; procedure, shortened: as §2
[11] = Cytotoxicity against human PCS-201-010 cells after 48 hrs by SRB assay; type: cell-based; conditions: PCS-201-010, 48 h
Procedure, shortened: (§3)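 Cells cultured per ATCC protocols, seeded and grown 24 h (37 °C, 5% CO2), then treated in triplicate at final 20, 10, 5, 2.5, 1.25, 0.625 and 0.0625 μM for 48 h. Fixed with cold TCA (16% final, 4 °C, 1 h), stained with SRB in 1% acetic acid, dye solubilized in 10 mM Tris base, A560 read. IC50 derived; study in duplicate.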

Staphylococcus aureus [12] = experiment: Antibacterial activity against Staphylococcus aureus ATCC 29213 after 24 hrs by microbroth dilution method; type: functional; conditions: ATCC 29213, 24 h; procedure, shortened: as §1
Klebsiella pneumoniae = experiment: Antibacterial activity against Klebsiella pneumoniae NR15410 after 24 hrs by microbroth dilution method; type: functional; conditions: NR15410, 24 h; procedure, shortened: as §1
DU-145 = experiment: Cytotoxicity against human DU145 cells after 48 hrs by SRB assay; type: cell-based; conditions: for IC50: Homo sapiens, DU-145, 48 h; procedure, shortened: as §3
[13] = system: Staphylococcus epidermidis; experiment: Antibacterial activity against Staphylococcus epidermidis ATCC 12384 after 24 hrs by microbroth dilution method; type: functional; conditions: ATCC 12384, 24 h; procedure, shortened: as §1
Escherichia coli [14] = experiment: Inhibition of Escherichia coli RNA topoisomerase 1 using circular RNA as substrate up to 80 uM after 1.5 hrs by SDS-PAGE analysis
Procedure, shortened: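 E. coli topoisomerase I (10 nM) premixed in reaction buffer with inhibitor diluted in DMSO, then circular RNA substrate added; 1.5 h. DMSO-only control included. Final inhibitor 2.5 to 80 μM. Stopped with proteinase K/SDS/EDTA. Trefoil RNA knot product resolved from substrate on 15% TBE-urea gels and detected by autoradiography.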

[15] = Inhibition of human DNA topoisomerase 2 using plasmid pBAD-GFPuv as substrate after 30 mins by agarose gel electrophoresis
Procedure, shortened: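 Compound at 5–50 μM final, 30 min at 37 °C. Phenol extraction, 1% agarose electrophoresis, ethidium stain. IC50 = concentration at which 50% of DNA remains (−) supercoiled.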

| SMILES | MIC (Acinetobacter baumannii) | MIC (Enterococcus faecalis) | IC50 (DNA topoisomerase 1) | ΔTm [1] | Activity [2] | MIC (Citrobacter freundii) | MIC (Staphylococcus aureus [4]) | MIC (Escherichia coli [5]) | inhibition (Escherichia coli [6]) | MIC (Shigella flexneri) | MIC (Pseudomonas aeruginosa) | MIC (Staphylococcus aureus [7]) | MIC (Staphylococcus aureus [8]) | IC50 [9] | MIC (Escherichia coli [10]) | MIC (Enterobacter cloacae) | MIC (Enterococcus faecium) | MIC (Staphylococcus aureus [12]) | MIC (Klebsiella pneumoniae) | MIC [13] | also measured |
| --- | --- | --- | --- | --- | --- | --- | --- | --- | --- | --- | --- | --- | --- | --- | --- | --- | --- | --- | --- | --- | --- |
| C#CCOCCCCCCCCCCCCOc1ccc(-c2nc3ccc(-c4nc5ccc(N6CCN(C)CC6)cc5[nH]4)cc3[nH]2)cc1 | > 32 µg/mL | 16 to 32 µg/mL (≈ 24.7 to 49.5 µM) | > 50 µM | 1.2 °C | Active | > 32 µg/mL | > 32 µg/mL | 16 µg/mL (≈ 24.7 µM) | Active | > 32 µg/mL | 16 µg/mL (≈ 24.7 µM) | > 32 µg/mL | 16 to 32 µg/mL (≈ 24.7 to 49.5 µM) | 4 µM | 16 µg/mL (≈ 24.7 µM) | > 32 µg/mL | ≥ 32 µg/mL | 16 to 32 µg/mL (≈ 24.7 to 49.5 µM) | > 32 µg/mL | > 32 µg/mL | inhibition (Escherichia coli [3]): inactive; IC50 [11]: > 10 µM; IC50 (DU-145): > 10 µM |
| CCOc1ccc2nc3cc(N)ccc3c(N)c2c1 | – | – | – | – | – | – | – | – | – | – | – | – | – | – | – | – | – | – | – | – | inhibition (Escherichia coli [14]): inactive |
| C#CCOCCCCCCCCOc1ccc(-c2nc3ccc(-c4nc5ccc(N6CCN(C)CC6)cc5[nH]4)cc3[nH]2)cc1 | > 32 µg/mL | 16 to 32 µg/mL (≈ 27.1 to 54.2 µM) | > 50 µM | 13.1 °C | Active | > 32 µg/mL | > 32 µg/mL | 2 to 4 µg/mL (≈ 3.39 to 6.77 µM) | Active | > 38 µg/mL | 16 to 32 µg/mL (≈ 27.1 to 54.2 µM) | > 32 µg/mL | 16 to 32 µg/mL (≈ 27.1 to 54.2 µM) | 2.8 µM | 16 to 32 µg/mL (≈ 27.1 to 54.2 µM) | > 32 µg/mL | > 32 µg/mL | > 32 µg/mL | > 32 µg/mL | > 32 µg/mL | Activity (DU-145; human, du-145, 48 h): Toxic |
| CCOc1ccc(-c2nc3cc(-c4nc5cc(N6CCN(C)CC6)ccc5[nH]4)ccc3[nH]2)cc1 | 8 µg/mL (≈ 17.7 µM) | 16 to 32 µg/mL (≈ 35.4 to 70.7 µM) | – | – | – | – | 1 µg/mL (≈ 2.21 µM) | 16 µg/mL (≈ 35.4 µM) | – | 1 to 2 µg/mL (≈ 2.21 to 4.42 µM) | 16 µg/mL (≈ 35.4 µM) | 0.5 µg/mL (≈ 1.1 µM) | 2 to 4 µg/mL (≈ 4.42 to 8.84 µM) | – | 16 µg/mL (≈ 35.4 µM) | 4 µg/mL (≈ 8.84 µM) | 0.3 µg/mL (≈ 0.663 µM) | 2 to 4 µg/mL (≈ 4.42 to 8.84 µM) | – | 1 µg/mL (≈ 2.21 µM) | inhibition (Escherichia coli [14]): inactive |
| C#CCCCCCCCCCOc1ccc(-c2nc3ccc(-c4nc5ccc(N6CCN(C)CC6)cc5[nH]4)cc3[nH]2)cc1 | > 32 µg/mL | – | – | – | – | > 32 µg/mL | > 32 µg/mL | – | Active | > 32 µg/mL | 16 µg/mL (≈ 27.8 µM) | > 32 µg/mL | – | – | 16 µg/mL (≈ 27.8 µM) | > 32 µg/mL | > 32 µg/mL | – | > 32 µg/mL | > 32 µg/mL | inhibition (Escherichia coli [3]): inactive; IC50 (DU-145): > 10 µM |
| C#CCOCCCCCCCCCCOc1ccc(-c2nc3ccc(-c4nc5ccc(N6CCN(C)CC6)cc5[nH]4)cc3[nH]2)cc1 | > 32 µg/mL | 16 to 32 µg/mL (≈ 25.9 to 51.7 µM) | > 50 µM | 5.6 °C | Active | > 32 µg/mL | > 32 µg/mL | 2 to 4 µg/mL (≈ 3.23 to 6.46 µM) | Active | > 32 µg/mL | 16 to 32 µg/mL (≈ 25.9 to 51.7 µM) | > 32 µg/mL | > 32 µg/mL | 12.2 µM | > 32 µg/mL | > 32 µg/mL | > 32 µg/mL | > 32 µg/mL | > 32 µg/mL | > 32 µg/mL | IC50 (DU-145): > 10 µM; IC50 [15]: > 50 µM |
